Experimental data reported in ChEMBL document CHEMBL2163211, “Antiviral chromones from the stem of Cassia siamea” (J Nat Prod, 2012).
In brackets after ≈: the same amount, converted by molar mass.

Key:
[1] = Therapeutic index, ratio of CC50 for human C8166 cells to EC50 for HIV1; format: cell-based; conditions: read-out: Ratio CC50/EC50
Procedure, shortened: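 Ratio of CC50 (MTT cytotoxicity in C8166 cells) to EC50, where EC50 comes from an assay of inhibition of HIV-1 cytopathic effects; azidothymidine served as the positive control.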

[2] = test system: Tobacco mosaic virus; assay: Antiviral activity against Tobacco mosaic virus infected in right side leaf of Nicotiana glutinosa at 20 uM after 3 to 4 days by half-leaf method; format: functional
Procedure, shortened: (§1)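 Half-leaf assay on N. glutinosa (local lesion host, 5–6-leaf stage, insect-free greenhouse). Purified TMV diluted to 32 μg/mL in 0.01 M PBS, mixed with compound (DMSO stock diluted with water) for 30 min, then rubbed on the left half-leaf; the right half received virus plus equal DMSO as control. Local lesions counted 3 or 4 days later, three repetitions; inhibition = (C−T)/C×100; ningnanmycin positive control.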

[3] = Cytotoxicity against human C8166 cells by MTT assay; format: cell-based
Procedure, shortened: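 C8166 cells assessed by MTT, with cytotoxicity expressed as CC50; azidothymidine served as the positive control.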

[4] = test system: Human immunodeficiency virus 1; assay: Antiviral activity against HIV1 infected in human C8166 cells assessed as inhibition of virus-induced cytopathic effect; format: functional, organism-based; conditions: Human immunodeficiency virus 1, C8166
Procedure, shortened: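 HIV-1 cytopathic-effect inhibition assay in C8166 cells gives EC50; cytotoxicity to C8166 cells measured in parallel by MTT to give CC50. Azidothymidine served as positive control.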

[5] = test system: Tobacco mosaic virus; assay: Antiviral activity against Tobacco mosaic virus infected in right side leaf of Nicotiana glutinosa at 5 uM after 3 to 4 days by half-leaf method; format: functional; procedure, shortened: as §1
[6] = test system: Tobacco mosaic virus; assay: Antiviral activity against Tobacco mosaic virus infected in right side leaf of Nicotiana glutinosa after 3 to 4 days by half-leaf method; format: functional, organism-based; procedure, shortened: as §1
[7] = test system: Tobacco mosaic virus; assay: Antiviral activity against Tobacco mosaic virus infected in right side leaf of Nicotiana glutinosa at 10 uM after 3 to 4 days by half-leaf method; format: functional; procedure, shortened: as §1
[8] = test system: Tobacco mosaic virus; assay: Antiviral activity against Tobacco mosaic virus infected in right side leaf of Nicotiana glutinosa at 160 uM after 3 to 4 days by half-leaf method; format: functional; procedure, shortened: as §1
[9] = test system: Tobacco mosaic virus; assay: Antiviral activity against Tobacco mosaic virus infected in leaf of Nicotiana glutinosa assessed as protection against viral infection at 20 uM treated 6 hrs before infection; format: functional
Procedure, shortened: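 Protection test: N. glutinosa leaves pretreated with 20 μM compound solution or DMSO solution for 6 h, then inoculated with purified TMV. Local lesions counted on the host leaves and inhibition rate computed from lesion numbers versus the DMSO control.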

[10] = test system: Tobacco mosaic virus; assay: Antiviral activity against Tobacco mosaic virus infected in right side leaf of Nicotiana glutinosa at 80 uM after 3 to 4 days by half-leaf method; format: functional; procedure, shortened: as §1
[11] = test system: Tobacco mosaic virus; assay: Antiviral activity against Tobacco mosaic virus infected in right side leaf of Nicotiana glutinosa at 40 uM after 3 to 4 days by half-leaf method; format: functional; procedure, shortened: as §1

SMILES	selectivity ratio [1]	inhibition at 20 µM [2] [%]	CC50 [3] [µg/mL]	EC50 [4] [µg/mL]	inhibition at 5 µM [5] [%]	IC50 [6] [µM]	inhibition at 10 µM [7] [%]	inhibition at 160 µM [8] [%]	inhibition at 20 µM [9] [%]	inhibition at 80 µM [10] [%]	inhibition at 40 µM [11] [%]
CC(=O)[C@@H]1c2cc(O)cc(O)c2C(=O)C[C@]1(C)O	28	6.4	88.3 (≈ 353 µM)	3.16 (≈ 12.6 µM)	–	–	–	–	–	–	–
CC1(C)C=Cc2c(cc(O)c3c(=O)cc(CCCO)oc23)O1 [SIAMCHROMONES F]	68	35.3	196 (≈ 650 µM)	2.89 (≈ 9.56 µM)	13.5	31.2	26.7	96.8	42.7	89.2	61.4
CC1(C)Oc2cc3oc(CO)cc(=O)c3c(O)c2C[C@@H]1O[C@@H]1O[C@H](CO)[C@@H](O)[C@H](O)[C@H]1O	> 109	–	> 200	–	–	–	–	–	–	–	–
COc1cc2oc(C)cc(=O)c2c(O)c1CC=C(C)C	15.2	8.7	74.3 (≈ 271 µM)	4.89 (≈ 17.8 µM)	–	–	–	–	–	–	–
Cc1cc(=O)c2c(O)c(C)c(O[C@@H]3O[C@H](CO)[C@@H](O)[C@H](O)[C@H]3O)c(C)c2o1 [UNCINOSIDE A]	5.89	7.9	22.8 (≈ 59.6 µM)	3.87 (≈ 10.1 µM)	–	–	–	–	–	–	–
Cc1cn([C@H]2C[C@H](N=[N+]=[N-])[C@@H](CO)O2)c(=O)[nH]c1=O [ZIDOVUDINE]	> 5880	–	> 200	0.034 (≈ 0.127 µM)	–	–	–	–	–	–	–
CC1=CC2(O)OC(C)=Cc3cc(O)cc(c32)O1 (centres undefined) [BARAKOL]	17.1	9	73.4 (≈ 316 µM)	4.28 (≈ 18.4 µM)	–	–	–	–	–	–	–
COc1cc(CC(C)=O)c2c(=O)cc(C(=O)CCO)oc2c1 [SIAMCHROMONES B]	16.3	9.8	85.2 (≈ 280 µM)	5.22 (≈ 17.2 µM)	–	–	–	–	–	–	–
CC(C)c1cc(=O)c2c(O)cc(O[C@@H]3O[C@H](CO)[C@@H](O)[C@H](O)[C@H]3O)cc2o1 [URACHROMONE A]	31	11.5	69.5 (≈ 182 µM)	2.24 (≈ 5.86 µM)	4.76	156	8.11	50.9	13.7	30.7	22.4
COc1cc2c(c3oc(C(=O)O)cc(=O)c13)C=CC(C)(C)O2 [PERFORATIC ACID]	2.3	13.6	26.5 (≈ 87.7 µM)	11.5 (≈ 38.2 µM)	5.62	127	9.27	54.7	10.2	36.8	25.4
COc1cc2c(c3oc(C)cc(=O)c13)C=CC(C)(C)O2	8.3	9.2	37.3 (≈ 137 µM)	4.49 (≈ 16.5 µM)	–	–	–	–	–	–	–
Cc1cc(=O)c2c(CC(C)O[C@@H]3O[C@H](CO)[C@@H](O)[C@H](O)[C@H]3O)cc(O)cc2o1 (some centres undefined)	63.3	8.6	118 (≈ 299 µM)	1.87 (≈ 4.72 µM)	–	–	–	–	–	–	–
CC(=O)Cc1cc(O)cc2oc(C(=O)CCO)cc(=O)c12 [SIAMCHROMONES A]	26	15.2	127 (≈ 436 µM)	4.87 (≈ 16.8 µM)	6.21	86.4	11.4	62.4	18.4	47.2	30.3
COc1cc(CC(C)=O)c2c(=O)cc(CCCO)oc2c1 [SIAMCHROMONES C]	6.87	8.6	43.6 (≈ 150 µM)	6.34 (≈ 21.8 µM)	–	–	–	–	–	–	–
Cc1cc(=O)c2c(O)c(C)c(O)c(C)c2o1	10.5	8.6	57.5 (≈ 261 µM)	5.46 (≈ 24.8 µM)	–	–	–	–	–	–	–
COc1cc2c(c3oc(CCCO)cc(=O)c13)C=CC(C)(C)O2 [SIAMCHROMONES G]	> 23.6	5.7	> 200	8.46 (≈ 26.7 µM)	–	–	–	–	–	–	–
C/C=C/c1cc(=O)c2c(CC(C)=O)cc(O)cc2o1 [SIAMCHROMONES E]	9.37	9.2	26.7 (≈ 103 µM)	2.85 (≈ 11 µM)	–	–	–	–	–	–	–
COc1cc(CC(C)=O)c2c(=O)cc(CCCOC(C)=O)oc2c1 [SIAMCHROMONES D]	> 107	7.5	> 200	1.87 (≈ 5.63 µM)	–	–	–	–	–	–	–
CNCC(=O)N[C@@H](CO)C(=O)N[C@H]1[C@H](O)[C@@H](O)[C@H](n2ccc(N)nc2=O)O[C@@H]1C(N)=O [NINGNANMYCIN]	–	30.2	–	–	11.8	49.9	22.6	82.7	27.4	61.3	48.3
CC(=O)Cc1cc(O)cc2oc(C)cc(=O)c12	13.5	6.7	88.7 (≈ 382 µM)	6.58 (≈ 28.3 µM)	–	–	–	–	–	–	–
